Test system: MS2 coat protein
Experiment: apparent Kd, MS2 coat protein; higher = weaker binding; RNA-MaP array; FMN 200 µM where present
Method in brief: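 SNAP-549-labelled MS2 coat protein, doubled from 0.7 or 1.5 nM to 3 µM, was titrated over designs transcribed by stalled E. coli RNA polymerase on Illumina sequencing-chip clusters. Titrations were run without and then with constant ligand in 100 mM Tris-HCl pH 7.5, 80 mM KCl, 4 mM MgCl2, BSA, DTT, yeast tRNA and Tween-20. The apparent Kd is the median of filtered per-cluster fits to green signal normalised to red-channel RNA signal and control-cluster median Fmax.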

[1] = designed as: OFF switch for flavin mononucleotide, no ligand
[2] = ligand present: flavin mononucleotide, designed as: OFF switch for flavin mononucleotide
[3] = designed as: ON switch for flavin mononucleotide, no ligand
[4] = ligand present: flavin mononucleotide, designed as: ON switch for flavin mononucleotide

Row | Sequence | apparent Kd [1] | apparent Kd [2] | apparent Kd [3] | apparent Kd [4]
1 | UCGCCUUAGUAAGGAUAUCACAUGAGGAUCACCCAUGUGGGCGUGACACGGUGAGAAGGUACGCGGCGAAGGUGCCAAGGCAUC | 387 nM | 44 nM | – | –
2 | AGAGAUGACGAAGGAUAUGGAUACAUGAGGAUCACCCAUGUUUAUAUAGUGAAAUUGAUUGAAUUCCAGAAGGUCGAAUAAAAG | 46.7 nM | 36.9 nM | – | –
3 | GUCAGCUCGUGAGGAUAUACAACACUGCUUCGGCAGUGUAUUAAGAUCACAUGAGGAUCACCCAUGUAGAAGGCACGAGCUUAU | 13.5 nM | 233 nM | – | –
4 | UGUGCGUAUGUGAGGAUAUGCUGGUCCUUGGAUCGGCAGAAGGCACAUGAGGAUCACCCAUGUGGUGUCGUUCA | 264 nM | 27.2 nM | – | –
5 | UGUCCAUAGCAGAAGGACAUGAGGAUCACCCAUGUAAUAAAACAUCCAAAUGUAGGAUAUGCUAUGGACUAAGAGCGAAAGCUC | 28.9 nM | 606 nM | – | –
6 | GCAUGCAUAGCGAUAUGAUCGAGAGAUCAUGUCGCUAAAUUUAGAAGGACAUGAGGAUCACCCAUGUAGGAUAUGGGAGCAUGU | – | – | 92.1 nM | 15.4 nM
7 | AAAAAGCGAGGAUAUACAUGAGGAUCACCCAUGUAAAAAAAAAGAGAUGAAACAUCAUGUAGAAGGCGCAAAAA | 211 nM | 134 nM | – | –
8 | AGCGAACAGGCUAACAUGAGGAUCACCCAUGUGGACUCAUGGUAGGAUAUCGGGAAGGAGGAAACCGAGAAGGGCCGGUGAGCG | – | – | 150 nM | 70.8 nM
9 | GGAGGACAUGAGGAUCACCCAUGUGGAUGGGCGCUAGGAUAUGCGUGCGGGAAGAGUGGAGCAGAAGGAGUGGGUU | – | – | 48.3 nM | 42.2 nM
10 | GUAUUUGAAGUAAGGAUAUGCCUCUGGAAACGGAGGUAGAAGGUACAUGAGGAUCACCCAUGUUUCUCUCUUGG | 16.9 nM | 27.3 nM | – | –
11 | CGUAGUUGGUAAGGAUAUCCUACACUAUUCUGACCCGUGCAAGCUACAUGAGGAUCACCCAUGUGGGAGAAGGUGCGUCAACGU | 10.8 nM | 10.9 nM | – | –
12 | UGAGCCUCGUGAGGAUAUACAUGAGGAUCACCCAUGUAAUAAAGUGAACGGAGGAAACUCCGAAUGUAGAAGGCACGAGGCUUA | 18.7 nM | 146 nM | – | –
13 | CCCAUGUUAGGAUAUAUGGAAGGGCGCACGUGCACCCUAAGGUAGAAGGGACAUGAGGAUCACCCAUGUAAUAA | 152 nM | 228 nM | – | –
14 | GGAAAUCAUGUAGGAUAUGCAUGGCGAAGCUACGCAGAAGGACAUGAGGAUCACCCAUGUUAUAGCUACCCGUUACGGUGGCAA | 131 nM | 119 nM | – | –
15 | GGUGCGUUUGUGAGGAUAUGCUGGUCCUUGGAUCAGCAGAAGGCACAUGAGGAUCACCCAUGUGGUGUCGUCCC | 348 nM | 44.7 nM | – | –
16 | GGAUGACAAAGUCAUCCUAUUCGAACAUGAGGAUCACCCAUGUAGGAUAUGCUACACAAAGUGUAGCAGAAGGACAUGUGCUUU | 33.8 nM | 171 nM | – | –
17 | UGUUGUUGAUAGGAUAUACAGGUAGGAGUAGGAGUAGAAGGAUCUACAUGAGGAUCACCCAUGUAGGAGUGAGA | 16.1 nM | 17.7 nM | – | –
18 | ACUAGAUGAGGAUAUGCAUAUUUUCGUGUUCUUCUAGAUUAACAUGAGGAUCACCCAUGUAGAAGGCGUCUGGC | 18.6 nM | 33.8 nM | – | –
19 | UACAUGAGGAUCACCCAUGUUUUGUCGUGUAUGGUAUUUAUCUAGGAUAUCAUUUUAUUUAGGUAUGAGAAGGAGAAUAUUAAU | 35.4 nM | 36.2 nM | – | –
20 | UUCAGGGAUCAAGGAUAUCUAUAUUCAUGAGGACAUGAGGAUCACCCAUGUUGAUUACCCAUGAGGGAGAAGGUGAACAUGAGG | – | – | 44.2 nM | 18.7 nM
21 | GUGUACAGAGGAUAUGCUGGAAUCUAGCGAAGCUAGGUUCCACAUGAGGAUCACCCAUGUAGAAGGCUGUACAC | 23.3 nM | 14.2 nM | – | –
22 | GUUUUUGCAUGAGGAUAUGCUCGCAUUUCAAGAGCAGAAGGUAUUUCUUUUGACAUGAGGAUCACCCAUGUAUUUAUCAUUGAA | – | – | 21 nM | 18.9 nM
23 | UUAUUUAGGUAGGAUAUCGAUACUAAUUACUAUCGAGAAGGGUCUACAUGAGGAUCACCCAUGUUAGCAUGUUU | 27.2 nM | 25.5 nM | – | –
24 | CACGCAUGUGGAGGAUAUGCAGUUAACAUUAGCGCAGAAGGCCACAUGAGGAUCACCCAUGUCCGGCAUUAGCCGAUGUUGAUC | 139 nM | 227 nM | – | –

Row | Sequence | apparent Kd [1] | apparent Kd [2] | apparent Kd [3] | apparent Kd [4]
25 | AGCUAGUCAGGAUAUACAUGAGGAUCACCCAUGUAAACUUUUAGUUUAAUUUGAAUGUGUAGAAGGGACAUAAA | 21.7 nM | 24.1 nM | – | –
26 | CGGGUCUGAGGAUAUCCAUCUUCAUACAUGAGGAUCACCCAUGUUUACCCUUGGGUUCCUGGAGAAGGCAGUUUUC | 166 nM | 162 nM | – | –
27 | AACGUGUCAGGAUAUGCUGCUCGUCACGAAAGUGAUGAGUAGCAGAAGGGACAUGAGGAUCACCCAUGUAAAGA | 153 nM | 101 nM | – | –
28 | CGGCCGUAAGGAUAUACAUGAGGAUCACCCAUGUAUGGAAUAGCAUGAGGCGGCCCAGGUAGAAGGUAUGCCCG | 20.8 nM | 30.5 nM | – | –
29 | CGCUACAUGAGGAUCACCCAUGUACUAACUUGCACGUGAACGAGAAGGCCACAGCAACCCUGCGUGGAGGAUAUCGUGGUGCCA | – | – | 8.49 nM | 7.48 nM
30 | AGUUAAUAUCGAGGAUAUGUCUAGACACAUGAGGAUCACCCAUGUAUGUGUAUAGAAGGCGAUAUUAACAGCAUGUUACAUGCC | – | – | 37.2 nM | 15.6 nM
31 | CCAUGGCUGUGAGGAUAUGUCUGACAAAGUCAGACAGAAGGCACAUGAGGAUCACCCAUGUGAAAACACCAACAAAAGCCAUGG | 5.93 nM | 6.9 nM | – | –
32 | AUCUCGUCAGGAUAUUGGAUCUGGAUCGAAAGGUCUAGGUCUAAGAAGGGACAUGAGGAUCACCCAUGUCUGGU | 22.9 nM | 69.6 nM | – | –
33 | GUGCACAUUCGAGGAUAUCGGAGAGAGAUCCUUCGAGAAGGCGAUUCAUGCUGUAUUAUUCUGGACAUGAGGAUCACCCAUGUG | – | – | 230 nM | 101 nM
34 | UGGACUGGGCAGAAGGGACAUGAGGAUCACCCAUGUCUUGGGCUACUUCAGUCAGGAUAUGCCCGUUGAAUAUCCGUGCAUCAA | 10.2 nM | 52.6 nM | – | –
35 | GGAUUACAAAUUUAUUUAAUACGAACAUGAGGAUCACCCAUGUAGGAUAUGCUAGUUAAGUAAUAGCAGAAGGACAUGUGCCUU | 10.8 nM | 30.6 nM | – | –
36 | UGGUACUAGGGAGGAUAUGGGAAGAUACAUGAGGAUCACCCAUGUUUAAGAAUGCCGAGAGGCAACUAGAAGGCCCUAAUACCU | – | – | 400 nM | 19.1 nM
37 | ACAUGAGGAUCACCCAUGUGAAAACAAUGGCUGACACAGAGAUAGGAUAUAUGUGCAUAUCAAACAUAGAAGGGUCAUAACUGG | 50 nM | 50.6 nM | – | –
38 | GUUUCUAUAUGUUUUAUUUAACAGUCAGAAGGUGAUACUACGACAUGAGGAUCACCCAUGUAAUUCAAGGAUAUGAACUUAAUC | – | – | 1060 nM | 517 nM
39 | GUACUGUAGUGAGGAUAUACGAGUUCGAUAGAACGGCGAUCCAUAUAUACAUGAGGAUCACCCAUGUAGAAGGCACUUCAGUAC | 7.69 nM | 100 nM | – | –
40 | AAAAGACAUGAGGAUCACCCAUGUCAAGACGUAGGAGGAUAUGUCGUGAAAAAAGACUUGACAGAAGGCCUGUGUC | – | – | 18.7 nM | 15.4 nM
41 | GGAUAUAUUACAUGAGGAUCACCCAUGUCAGAAAGGGUAAUCAGAAGGUACUAUUAGAGAAAGAGUAAGGAUAUGAUUAUAUCC | – | – | 630 nM | 147 nM
42 | GCCAUGCUGGUGACGGAUAACACAUGAGGAUCACCCAUGUACAGAAGGCGGAAUUAGCGUAGGACCGAGGAUAUGUACGUGAGG | 89.5 nM | 26.4 nM | – | –
43 | GUCGGAAACGACAAAAGUAGCAUAGGAGAAGGCAUGUCAUAAGACAUGAGGAUCACCCAUGUGCAUGAGGAUAUCCUAUGCUAC | – | – | 5.53 nM | 4.98 nM
44 | CGGAAAAGGUAGGAUAUGCUAGACGAAAGUCUAGCAGAAGGACCUACAUGAGGAUCACCCAUGUGUCCAAUCCG | 56.3 nM | 24.7 nM | – | –
45 | CUUGUUGUCGAGGAUAUGCACCAGCUCACUGACGCAGAAGGCGACACAUGAGGAUCACCCAUGUCAGUUCGCGU | 37.4 nM | 225 nM | – | –
46 | AACCAUGAGCGAGGAUAUCACCCUACGGAGUGGUGAGAAGGCGCAACAUGAGGAUCACCCAUGUACAAAUGCGGGACCCUUUUC | 31 nM | 92.6 nM | – | –
47 | AUCGGGAGAGGAUAUACAUGAGGAUCACCCAUGUUGGGAACAUCGGUUUGUUAGUUGCGUAGAAGGCUCGGGCG | 46.4 nM | 66.3 nM | – | –
48 | UUCAGGGAUCAAGGAUAUCUAUAAACAUGCGGACAUGAGGAUCACCCAUGUUGAUUACCCAUGUGGGAGAAGGUGAACAUGAGG | – | – | 44.7 nM | 20.6 nM

From the EternaBench riboswitch data
